Results published in paper PMC4324449 (ACS Chemical Biology, 2014).

What was measured:
[1] = Self-association by concentration-dependent UV–vis absorption; format: physicochemical; conditions: for self-association by UV–vis, in words: concentration-dependent λmax, Tris buffer pH 7.4
In short: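 Absorption spectra recorded over a foldamer dilution series in 10 or 1 mm cuvettes. λmax plotted against concentration and fitted to a monomer-hexamer equilibrium, with monomer and hexamer λmax as fitted variables. Salt series run in 0.05 M Tris, pH 7.4, at varying NaCl, with all salt conditions fitted globally.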

[2] = Self-association by ITC heats of dilution; format: physicochemical; conditions: dilution in TBS, 25 °C
In short: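 Heats of dilution at 25 °C. Foldamer at 1 mM in TBS (0.050 M Tris, 0.150 M NaCl, pH 7.4) injected serially into TBS in the calorimetric cell. Heat per injection taken from the integrated peak area, normalized over accumulated additions and plotted against final foldamer concentration. Fitted to a monomer-dimer-hexamer or monomer-hexamer model, depending on the foldamer.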

Row | pK(hex-mon) UV–vis ([1]; concentration dependence of λmax in TBS pH 7.4, monomer-hexamer fit, K in M5) | self-assembly by ITC, in words [2] | Substance | self-association by UV–vis, in words [1]
1 | <15 |  | (Lys-Sal)3-CONH2 [Compound 8] | did not show any spectral changes at concentrations as high as 500 μM
2 |  |  | (D-Cit-Sal)4-CONH2 [Compound 7] | did not appear to show significant dissociation
3 |  | very weak to no self-assembly | (Lys-Sal)4-COOH [Compound 2] | did not appear to associate at all over this concentration range
